Laboratory results published in ChEMBL document CHEMBL4312018, “Novel benzimidazole phosphonates as potential inhibitors of protein prenylation” (Bioorg Med Chem Lett, 2019).
Activity calls are given as the source filed them. No cut-off for these calls is given here.

Assays:
[1] = target: Protein farnesyltransferase (Rattus norvegicus, UniProt Q02293+Q04631); experiment: Inhibition of recombinant rat FTase expressed in Escherichia coli using dansyl-GCVLS as substrate after 1.5 hrs by spectrofluorimetric analysis
[2] = target: Protein farnesyltransferase (Homo sapiens) (UniProt P49354+P49356); experiment: Inhibition of FTase in human RPMI8226 cells assessed as disruption of H-ras farnesylation after 48 hrs by immunoblot analysis; assay type: cell-based
[3] = target: T1, geranylgeranyltransferase type-I (Rattus norvegicus) (UniProt P53610+Q04631); experiment: Activation of recombinant rat GGtase-1 expressed in Escherichia coli assessed as enzyme activity at 1000 uM using dansyl-GCVLL as substrate after 1.5 hrs by spectrofluorimetric analysis relative to control
[4] = target: T2, Geranylgeranyl transferase type-2 (Rattus norvegicus, UniProt Q08602+Q08603); experiment: Inhibition of recombinant rat RabGGTase expressed in Escherichia coli using Rab7 as substrate and [3H]geranylgeranyl pyrophosphate after 20 mins by liquid scintillation analysis
T2 sequence (Q08603 whole entry): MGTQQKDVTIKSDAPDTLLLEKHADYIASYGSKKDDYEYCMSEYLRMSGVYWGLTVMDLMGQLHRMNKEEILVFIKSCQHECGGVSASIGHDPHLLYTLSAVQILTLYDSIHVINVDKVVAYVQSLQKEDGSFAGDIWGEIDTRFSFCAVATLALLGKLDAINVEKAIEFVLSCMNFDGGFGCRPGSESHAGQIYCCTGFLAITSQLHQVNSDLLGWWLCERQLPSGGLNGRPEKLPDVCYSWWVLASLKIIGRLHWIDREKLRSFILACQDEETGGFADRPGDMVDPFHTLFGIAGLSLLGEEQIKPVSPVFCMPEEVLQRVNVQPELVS
T2 sequence (Q08602 whole entry): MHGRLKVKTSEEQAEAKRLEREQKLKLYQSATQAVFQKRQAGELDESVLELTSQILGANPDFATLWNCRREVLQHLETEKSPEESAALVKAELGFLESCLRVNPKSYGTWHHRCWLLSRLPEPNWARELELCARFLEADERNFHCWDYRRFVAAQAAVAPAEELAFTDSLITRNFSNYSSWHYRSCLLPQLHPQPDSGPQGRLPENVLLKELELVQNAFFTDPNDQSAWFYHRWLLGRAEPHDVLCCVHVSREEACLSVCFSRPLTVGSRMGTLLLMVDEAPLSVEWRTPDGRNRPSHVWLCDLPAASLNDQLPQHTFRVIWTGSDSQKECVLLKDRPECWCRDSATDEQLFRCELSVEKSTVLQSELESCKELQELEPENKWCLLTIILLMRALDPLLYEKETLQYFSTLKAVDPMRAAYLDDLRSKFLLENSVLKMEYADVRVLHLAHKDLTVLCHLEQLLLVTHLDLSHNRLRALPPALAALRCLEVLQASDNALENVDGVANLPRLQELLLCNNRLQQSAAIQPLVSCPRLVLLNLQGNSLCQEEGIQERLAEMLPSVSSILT

[5] = target: T1, geranylgeranyltransferase type-I (Rattus norvegicus); experiment: Activation of recombinant rat GGtase-1 expressed in Escherichia coli using dansyl-GCVLL as substrate after 1.5 hrs by spectrofluorimetric analysis
Homo sapiens = species: Homo sapiens; experiment: Selectivity ratio of IC50 for GGDPS (unknown origin) to IC50 for FDPS (unknown origin)
[6] = target: Geranylgeranyl transferase type I (Homo sapiens) (UniProt P49354+P53609); experiment: Inhibition of GGtase-1 in human RPMI8226 cells assessed as disruption of Rap1a geranylgeranylation after 48 hrs immunoblot analysis; assay type: cell-based
[7] = target: geranylgeranyltransferase type-I (Rattus norvegicus, UniProt P53610+Q04631); experiment: Inhibition of recombinant rat GGtase-1 expressed in Escherichia coli using dansyl-GCVLL as substrate after 1.5 hrs by spectrofluorimetric analysis
[8] = target: T3, Geranylgeranyl pyrophosphate synthase (Homo sapiens, UniProt O95749); experiment: Inhibition of GGDPS (unknown origin) using [14C] IPP and FPP as substrate preincubated for 10 mins followed by substrate addition and measured after 30 min by liquid scintillation counting method
T3 sequence (O95749 whole entry): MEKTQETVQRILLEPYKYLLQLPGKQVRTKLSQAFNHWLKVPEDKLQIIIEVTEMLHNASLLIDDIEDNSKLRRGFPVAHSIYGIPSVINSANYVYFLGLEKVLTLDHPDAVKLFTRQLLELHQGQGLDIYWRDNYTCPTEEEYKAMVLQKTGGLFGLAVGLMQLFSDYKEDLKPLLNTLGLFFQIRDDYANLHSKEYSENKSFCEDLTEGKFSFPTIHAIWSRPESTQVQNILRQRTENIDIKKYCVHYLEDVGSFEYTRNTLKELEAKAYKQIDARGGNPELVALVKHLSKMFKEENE

[9] = target: T4, Geranylgeranyl transferase type-2 (Homo sapiens) (UniProt P53611+Q92696); experiment: Inhibition of GGtase-2 in human RPMI8226 cells assessed as decrease in Rab6 level at =< 1 mM after 48 hrs by immunoblot analysis relative to control; assay type: cell-based
Procedure, shortened: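 After 48 h treatment, RPMI-8226 cells were extracted with Triton X-114 to give a detergent (membrane) fraction, which was immunoblotted for Rab6. Rab6 band density was normalized to calnexin and expressed relative to untreated cells. Blots are representative of three independent studies.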

[10] = target: T4, Geranylgeranyl transferase type-2 (Homo sapiens); experiment: Inhibition of GGtase-2 in human RPMI8226 cells assessed as increase in intracellular lambda chain at =< 1 mM level after 48 hrs by ELISA; assay type: cell-based
Procedure, shortened: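 RPMI-8226 cells were incubated 48 h with the compound or medium alone. Intracellular lambda light chain was quantified by ELISA and expressed as percent of untreated control (mean ± SD, n=3). Significance versus control was judged by t-test, p<0.05.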

[11] = target: T5, Farnesyl pyrophosphate synthase (Homo sapiens) (UniProt P14324); experiment: Inhibition of FDPS in human RPMI8226 cells assessed as unmodified Rap1a level at =< 1 mM after 48 hrs by immunoblot analysis; assay type: cell-based
T5 sequence (whole entry): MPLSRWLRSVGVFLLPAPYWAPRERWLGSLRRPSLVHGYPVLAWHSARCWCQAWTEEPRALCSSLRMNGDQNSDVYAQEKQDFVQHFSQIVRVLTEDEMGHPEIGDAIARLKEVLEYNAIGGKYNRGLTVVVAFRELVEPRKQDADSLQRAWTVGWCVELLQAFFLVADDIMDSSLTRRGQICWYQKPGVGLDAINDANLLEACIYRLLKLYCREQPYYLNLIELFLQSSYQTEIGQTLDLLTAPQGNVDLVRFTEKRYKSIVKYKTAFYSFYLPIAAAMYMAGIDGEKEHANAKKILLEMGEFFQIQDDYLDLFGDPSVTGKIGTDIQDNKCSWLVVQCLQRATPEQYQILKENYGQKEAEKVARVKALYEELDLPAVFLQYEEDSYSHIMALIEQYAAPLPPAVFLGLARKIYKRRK
Procedure, shortened: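 RPMI-8226 cells were exposed for 48 h. The lowest effective concentration counts only when two read-outs agree. Unmodified Rap1a must be visible on immunoblot of whole-cell lysate, using an antibody that detects only unmodified protein.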

[12] = target: T5, Farnesyl pyrophosphate synthase (Homo sapiens); experiment: Inhibition of FDPS in human RPMI8226 cells assessed as increase in intracellular lambda chain level at =< 1mM after 48 hrs by ELISA; assay type: cell-based
Procedure, shortened: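 RPMI-8226 cells were exposed for 48 h, and intracellular lambda light chain was measured by ELISA as percent of untreated control. The lowest effective concentration also requires unmodified Rap1a to be visible on whole-cell-lysate immunoblot with an unmodified-specific antibody. The ELISA rise must be statistically significant.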

[13] = target: T6, Farnesyl pyrophosphate synthase (Homo sapiens, UniProt P14324); experiment: Inhibition of FDPS (unknown origin) using [14C] IPP and GPP as substrate preincubated for 10 mins followed by substrate addition and measured after 30 min by liquid scintillation counting method
T6 sequence (P14324 whole entry): T5 sequence (whole entry)

## Cc1cc2ncn(CC(P(=O)(O)O)P(=O)(O)O)c2cc1C
[1]
  IC50: > 1000 µM
[2]
  inhibition: inactive
[3]
  Activity: 560%
[4]
  IC50: 534 µM
[5]
  Activity: Dose-dependent effect
Homo sapiens
  Ratio IC50: 59
[6]
  inhibition: inactive
[7]
  IC50: > 1000 µM
[8]
  IC50: 41 µM
[9]
  inhibition: inactive
[10]
  inhibition: inactive
[11]
  inhibition: inactive
[12]
  inhibition: inactive
[13]
  IC50: 0.69 µM
